Measurements as given in ChEMBL document CHEMBL3392964, “Design, synthesis, and evaluation of novel imidazo[1,2-a][1,3,5]triazines and their derivatives as focal adhesion kinase inhibitors with antitumor activity” (J Med Chem, 2015).
Calls of active or inactive are those of the source. The calls are words filed in the database; no cut-off is given here.

What was measured:
[1] = Antimigratory activity in human U87MG cells at 3 uM […] by transwell membrane assay; assay type: functional, U-87MG ATCC
[2] = Antiproliferative activity against human U87MG cells after 48 hrs by WST-1 assay; assay type: functional, cell-based, U-87MG ATCC; conditions: U-87 MG
Procedure, shortened: (§1)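 Exponentially growing cells in DMEM/10% FBS seeded at 5 × 10^3 per well, left overnight, then exposed 48 h to compounds diluted from DMSO; WST-1 added for 2 h, absorbance at 450 nm (reference 620 nm); viability as ratio to DMSO controls; three independent experiments, triplicate points; IC50 by nonlinear regression (log inhibitor vs normalized response, variable slope).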

[3] = Cell cycle arrest in human U87MG cells assessed as accumulation at G2 phase at 3 uM after 24 hrs by propidium iodide staining-based flow cytometry relative to control; assay type: functional; conditions: U-87MG ATCC
Procedure, shortened: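 U87-MG cells plated at 10^5 per well, incubated overnight, then exposed to compound or vehicle control for 24 h. Cells stained with propidium iodide in PI/triton buffer for 15 min at 37 °C and analysed by flow cytometry. Cell-cycle phases were assigned by the Dean–Jett–Fox method. Significance was tested by unpaired Student's t test, and one representative experiment is shown.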

[4] = molecular target: Insulin receptor (Homo sapiens) (UniProt P06213); test: Inhibition of human recombinant IR using poly[Glu:Tyr] as substrate at 1 uM by [gamma-33P]ATP-based assay
Insulin receptor (Homo sapiens), sequence (P06213 28-758 limits assumed): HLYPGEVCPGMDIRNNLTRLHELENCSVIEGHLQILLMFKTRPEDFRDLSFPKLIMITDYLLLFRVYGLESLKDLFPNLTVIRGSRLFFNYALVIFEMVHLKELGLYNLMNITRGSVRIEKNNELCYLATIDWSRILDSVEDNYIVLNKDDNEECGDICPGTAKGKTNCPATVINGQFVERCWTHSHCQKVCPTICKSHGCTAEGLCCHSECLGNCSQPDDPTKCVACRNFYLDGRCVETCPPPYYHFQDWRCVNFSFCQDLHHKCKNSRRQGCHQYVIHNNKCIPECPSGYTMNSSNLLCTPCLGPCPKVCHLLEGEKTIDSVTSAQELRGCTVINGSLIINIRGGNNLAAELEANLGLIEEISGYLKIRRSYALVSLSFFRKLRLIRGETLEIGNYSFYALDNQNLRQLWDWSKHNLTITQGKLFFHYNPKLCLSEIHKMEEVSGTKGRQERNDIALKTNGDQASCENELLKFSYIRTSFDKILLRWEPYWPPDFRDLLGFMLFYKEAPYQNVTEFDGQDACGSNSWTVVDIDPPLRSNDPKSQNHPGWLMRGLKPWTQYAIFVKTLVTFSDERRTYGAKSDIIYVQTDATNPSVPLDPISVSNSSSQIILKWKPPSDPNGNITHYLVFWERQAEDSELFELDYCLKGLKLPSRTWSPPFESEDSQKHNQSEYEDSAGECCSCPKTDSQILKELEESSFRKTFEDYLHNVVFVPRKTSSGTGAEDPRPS
Insulin receptor (Homo sapiens), sequence (P06213 763-1382 limits assumed): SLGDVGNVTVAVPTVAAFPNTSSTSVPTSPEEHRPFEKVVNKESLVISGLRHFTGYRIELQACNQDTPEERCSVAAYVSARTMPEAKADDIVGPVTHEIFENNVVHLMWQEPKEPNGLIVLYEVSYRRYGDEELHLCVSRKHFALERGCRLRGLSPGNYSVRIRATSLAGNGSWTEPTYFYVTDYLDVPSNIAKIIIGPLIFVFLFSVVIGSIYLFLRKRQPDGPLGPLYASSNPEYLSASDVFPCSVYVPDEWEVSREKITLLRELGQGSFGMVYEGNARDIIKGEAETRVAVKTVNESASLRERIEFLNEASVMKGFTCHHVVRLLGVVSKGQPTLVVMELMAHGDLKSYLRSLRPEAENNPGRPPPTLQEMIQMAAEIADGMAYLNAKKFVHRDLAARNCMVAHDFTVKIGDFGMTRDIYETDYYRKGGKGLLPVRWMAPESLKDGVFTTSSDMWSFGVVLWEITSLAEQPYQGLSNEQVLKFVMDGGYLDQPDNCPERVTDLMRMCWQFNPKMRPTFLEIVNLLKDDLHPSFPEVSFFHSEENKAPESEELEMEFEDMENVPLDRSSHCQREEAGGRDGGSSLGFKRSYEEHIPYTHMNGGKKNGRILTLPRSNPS
Procedure, shortened: (§2)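 Radioactive kinase assay with [γ33P]ATP and human recombinant kinase, compound tested at 1 μM.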

[5] = system: HCT-116; test: Induction of apoptosis in human HCT116 cells at < 0.5 uM after 24 hrs by Annexin V-PE/7-AAD staining-based FACS analysis; assay type: functional, cell-based
[6] = system: PC-3; test: (§3) Inhibition of colony formation in human PC3 cells after 2 weeks by crystal violet staining-based assay; assay type: functional, cell-based
Procedure, shortened: (§4)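 Seeding: 250 cells per well for HCT-116, 300 for U87MG, MDA-MB-231 and PC-3; incubated overnight, then exposed to a range of concentrations for 2 weeks. Fixed in 4% paraformaldehyde 30 min at room temperature, stained with 0.1% crystal violet. Colonies over 50 cells counted; colony formation rate calculated; IC50 by nonlinear regression.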

[7] = as §3; assay type: functional, cell-based; conditions: PC-3, 336 h; procedure, shortened: as §4
[8] = system: U-87 MG; test: Induction of apoptosis in human U87MG cells assessed as necrotic cells at 3 uM after 24 hrs by Annexin V-PE/7-AAD staining-based FACS analysis (reference value: 1.06%); assay type: functional, U-87MG ATCC
[9] = system: HCT-116; test: Induction of apoptosis in human HCT116 cells assessed as early apoptotic cells at 0.5 uM after 24 hrs by Annexin V-PE/7-AAD staining-based FACS analysis (reference value: 4.68%); assay type: functional
[10] = molecular target: T1, Focal adhesion kinase 1 (Homo sapiens, UniProt Q05397); test: Inhibition of FAK phosphorylation at tyrosine 397 in human MDA-MB-231 cells after 48 hrs by FACEFAK ELISA; assay type: cell-based
Procedure, shortened: (§5)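 Cells in DMEM with 10% FBS, 3 × 10^3 per well, treated 48 h at 0.1, 1 and 10 μM. Fixed in 4% formaldehyde; antibodies to pTyr397-FAK or total FAK, HRP secondary, read at 450 nm. Crystal violet cell count at 595 nm. Phospho-FAK normalised to total FAK and cell number; fold decrease versus control, triplicate readings, three independent experiments.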
Target sequence in this assay (Q05397 2-1052 limits assumed): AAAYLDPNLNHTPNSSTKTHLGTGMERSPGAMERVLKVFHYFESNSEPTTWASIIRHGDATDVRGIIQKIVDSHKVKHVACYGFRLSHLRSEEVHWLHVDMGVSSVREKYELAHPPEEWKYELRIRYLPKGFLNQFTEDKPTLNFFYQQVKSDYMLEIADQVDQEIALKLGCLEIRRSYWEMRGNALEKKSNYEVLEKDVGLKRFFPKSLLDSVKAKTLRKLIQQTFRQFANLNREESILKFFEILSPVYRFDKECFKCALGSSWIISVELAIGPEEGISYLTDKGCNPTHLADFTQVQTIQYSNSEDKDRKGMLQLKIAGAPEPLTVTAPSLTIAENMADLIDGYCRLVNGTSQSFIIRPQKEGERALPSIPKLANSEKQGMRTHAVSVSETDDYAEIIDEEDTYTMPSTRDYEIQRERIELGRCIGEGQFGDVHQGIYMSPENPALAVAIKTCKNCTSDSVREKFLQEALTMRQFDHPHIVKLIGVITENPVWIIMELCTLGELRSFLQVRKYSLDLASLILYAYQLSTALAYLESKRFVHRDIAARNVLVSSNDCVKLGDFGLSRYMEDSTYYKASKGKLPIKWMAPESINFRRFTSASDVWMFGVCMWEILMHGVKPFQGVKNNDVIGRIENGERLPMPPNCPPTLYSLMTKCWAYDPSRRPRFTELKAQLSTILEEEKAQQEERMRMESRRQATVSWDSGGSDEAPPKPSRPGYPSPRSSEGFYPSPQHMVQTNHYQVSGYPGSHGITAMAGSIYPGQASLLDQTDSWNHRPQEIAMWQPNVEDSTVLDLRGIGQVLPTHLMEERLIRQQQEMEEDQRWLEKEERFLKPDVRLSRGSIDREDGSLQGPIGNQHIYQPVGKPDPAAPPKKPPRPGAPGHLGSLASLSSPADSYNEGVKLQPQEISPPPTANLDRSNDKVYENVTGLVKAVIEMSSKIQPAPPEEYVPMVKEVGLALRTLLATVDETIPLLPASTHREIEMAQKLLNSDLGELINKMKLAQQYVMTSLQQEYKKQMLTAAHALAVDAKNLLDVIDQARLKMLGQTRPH

[11] = system: MDA-MB-231; test: Antiproliferative activity against human MDA-MB-231 cells after 48 hrs by WST-1 assay; assay type: functional, cell-based; conditions: MDA-MB-231, 48 h; procedure, shortened: as §1
[12] = system: U-87 MG; test: Induction of apoptosis in human U87MG cells assessed as viable cells at 3 uM after 24 hrs by Annexin V-PE/7-AAD staining-based FACS analysis (reference value: 96.7%); assay type: functional, U-87MG ATCC; conditions: read-out: Activity
[13] = Cell cycle arrest in human HCT116 cells assessed as accumulation at S phase at 0.5 uM after 24 hrs by propidium iodide staining-based flow cytometry (reference value: 17.7%); assay type: functional; conditions: HCT-116
Procedure, shortened: (§6)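 Cells plated at 10^5 per well, left overnight, then exposed 24 h to compound or vehicle; stained 15 min at 37 °C with propidium iodide/Triton buffer; DNA content by flow cytometry, phase distribution fitted by Dean–Jett–Fox; HCT-116 at 0.3–0.5 μM, U87-MG at 0.3–3 μM; significance by unpaired Student's t test; one representative experiment.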

[14] = system: HCT-116; test: Induction of apoptosis in human HCT116 cells assessed as late apoptotic cells at 0.5 uM after 24 hrs by Annexin V-PE/7-AAD staining-based FACS analysis (reference value: 1.22%); assay type: functional
[15] = system: HCT-116; test: Induction of apoptosis in human HCT116 cells assessed as apoptotic cells at 0.5 uM after 24 hrs by Annexin V-PE/7-AAD staining-based FACS analysis relative to control; assay type: functional
[16] = Antiproliferative activity against human PC3 cells after 48 hrs by WST-1 assay; assay type: functional, cell-based; conditions: PC-3, 48 h; procedure, shortened: as §1
[17] = Antiproliferative activity against human HCT116 cells after 48 hrs by WST-1 assay; assay type: functional, cell-based; conditions: HCT-116, 48 h; procedure, shortened: as §1
[18] = Cell cycle arrest in human HCT116 cells assessed as accumulation at G2/M phase at 0.5 uM after 24 hrs by propidium iodide staining-based flow cytometry (reference value: 14.6%); assay type: functional; conditions: HCT-116; procedure, shortened: as §6
[19] = system: U-87 MG; test: Reduction of cell adherence in human U87MG cells after 30 mins by toluidine blue staining-based […]; assay type: functional; conditions: U-87MG ATCC
Procedure, shortened: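 U87-MG cells grown in 10% serum, trypsinised, diluted to 100 000 cells/mL in 10% serum medium, then treated 30 min with compound or DMSO. 20 000 cells per well allowed to attach 1 h. Fixed in 4% paraformaldehyde 30 min, stained with 0.1% toluidine blue in 4% PFA 30 min, washed, OD read at 620 nm for attached cells.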

[20] = molecular target: Protein-tyrosine kinase 2-beta (Homo sapiens) (UniProt Q14289); test: Inhibition of human recombinant Pyk2 using poly[Glu:Tyr] as substrate at 1 uM by [gamma-33P]ATP-based assay; procedure, shortened: as §2
Protein-tyrosine kinase 2-beta (Homo sapiens), sequence (Q14289 whole entry, looked up): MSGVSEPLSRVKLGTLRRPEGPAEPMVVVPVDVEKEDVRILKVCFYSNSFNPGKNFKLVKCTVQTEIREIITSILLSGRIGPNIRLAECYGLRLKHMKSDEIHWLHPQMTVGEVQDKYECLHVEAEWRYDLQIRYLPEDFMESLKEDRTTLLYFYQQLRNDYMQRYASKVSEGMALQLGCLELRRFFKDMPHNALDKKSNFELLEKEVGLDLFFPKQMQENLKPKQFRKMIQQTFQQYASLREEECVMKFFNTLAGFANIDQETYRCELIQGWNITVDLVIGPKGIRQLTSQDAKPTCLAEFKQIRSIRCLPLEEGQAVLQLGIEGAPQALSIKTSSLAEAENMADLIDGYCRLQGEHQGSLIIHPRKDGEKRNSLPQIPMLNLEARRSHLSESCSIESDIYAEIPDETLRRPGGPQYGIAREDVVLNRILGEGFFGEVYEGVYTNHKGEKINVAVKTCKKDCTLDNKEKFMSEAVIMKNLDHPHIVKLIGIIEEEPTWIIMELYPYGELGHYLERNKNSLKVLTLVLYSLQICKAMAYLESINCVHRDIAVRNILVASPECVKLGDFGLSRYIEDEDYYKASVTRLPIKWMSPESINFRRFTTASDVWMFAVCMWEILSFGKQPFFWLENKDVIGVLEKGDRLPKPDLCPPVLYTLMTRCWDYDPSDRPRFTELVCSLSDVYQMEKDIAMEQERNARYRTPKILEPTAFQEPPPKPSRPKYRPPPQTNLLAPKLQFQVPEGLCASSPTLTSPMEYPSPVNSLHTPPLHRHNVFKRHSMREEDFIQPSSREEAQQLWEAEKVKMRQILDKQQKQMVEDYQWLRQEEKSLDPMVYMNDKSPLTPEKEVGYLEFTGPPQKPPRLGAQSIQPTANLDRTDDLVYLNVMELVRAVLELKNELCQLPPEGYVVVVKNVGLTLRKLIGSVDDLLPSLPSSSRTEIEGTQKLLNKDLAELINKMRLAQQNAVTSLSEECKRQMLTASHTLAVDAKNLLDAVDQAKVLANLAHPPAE

[21] = Antiinvasive activity in human U87MG cells after 24 hrs by matrigel assay; assay type: functional, U-87MG ATCC
Procedure, shortened: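 U-87MG pre-exposed 24 h to compound or DMSO in 3% FBS, then 4 × 10^4 cells seeded in upper chamber of impedance-based CIM-16 plate (8 μm pore membrane) coated with Matrigel/collagen; lower chamber 10% FBS; cell index monitored at 37 °C, 5% CO2 for 12 h; slope (1/h) over set interval, DMSO slope set to 100; duplicate wells, repeated twice.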

[22] = system: U-87MG ATCC; test: Antimigratory activity in human U87MG cells after 30 mins by boyden chamber assay; assay type: functional, cell-based
[23] = system: MDA-MB-231; test: Inhibition of colony formation in human MDA-MB-231 cells after 2 weeks by crystal violet staining-based assay; assay type: functional, cell-based; procedure, shortened: as §4
[24] = molecular target: T1, Focal adhesion kinase 1; test: Inhibition of FAK phosphorylation at tyrosine 397 in human PC3 cells after 48 hrs by FACEFAK ELISA; assay type: cell-based; conditions: PC-3; procedure, shortened: as §5
Target sequence in this assay (Q05397 2-1052 limits assumed): as the sequence (Q05397 2-1052 limits assumed) above

[25] = molecular target: T1, Focal adhesion kinase 1; test: Inhibition of FAK (unknown origin) using ULight-poly GT as substrate after 1.6 hrs by TR-FRET assay
Target sequence in this assay (Q05397 whole entry): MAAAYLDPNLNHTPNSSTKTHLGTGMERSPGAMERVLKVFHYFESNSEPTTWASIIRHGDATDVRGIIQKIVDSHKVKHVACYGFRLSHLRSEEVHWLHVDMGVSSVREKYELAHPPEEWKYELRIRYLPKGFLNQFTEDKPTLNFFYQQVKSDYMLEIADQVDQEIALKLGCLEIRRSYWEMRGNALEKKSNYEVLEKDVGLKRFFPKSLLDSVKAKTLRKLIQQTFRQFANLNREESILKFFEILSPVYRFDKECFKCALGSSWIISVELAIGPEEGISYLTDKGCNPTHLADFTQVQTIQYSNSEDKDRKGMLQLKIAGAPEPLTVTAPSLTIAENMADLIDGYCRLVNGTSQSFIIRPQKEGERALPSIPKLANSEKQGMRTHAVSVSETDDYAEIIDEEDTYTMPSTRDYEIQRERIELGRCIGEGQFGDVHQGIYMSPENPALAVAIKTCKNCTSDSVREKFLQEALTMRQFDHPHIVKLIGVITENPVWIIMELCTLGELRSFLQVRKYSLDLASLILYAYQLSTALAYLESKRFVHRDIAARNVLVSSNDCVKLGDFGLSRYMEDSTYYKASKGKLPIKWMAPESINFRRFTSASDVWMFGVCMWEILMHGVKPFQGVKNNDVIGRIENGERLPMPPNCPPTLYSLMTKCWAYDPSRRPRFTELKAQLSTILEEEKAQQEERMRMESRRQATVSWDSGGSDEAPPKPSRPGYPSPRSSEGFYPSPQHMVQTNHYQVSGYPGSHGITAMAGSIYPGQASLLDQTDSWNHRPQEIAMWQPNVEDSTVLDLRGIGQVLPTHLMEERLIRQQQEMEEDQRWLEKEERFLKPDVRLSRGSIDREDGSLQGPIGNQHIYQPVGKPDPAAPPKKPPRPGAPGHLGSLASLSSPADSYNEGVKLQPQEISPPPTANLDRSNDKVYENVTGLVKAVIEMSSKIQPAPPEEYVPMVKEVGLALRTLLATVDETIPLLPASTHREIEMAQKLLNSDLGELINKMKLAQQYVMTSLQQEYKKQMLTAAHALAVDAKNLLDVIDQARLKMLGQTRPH

[26] = system: HCT-116; test: (§7) Inhibition of colony formation in human HCT116 cells after 2 weeks by crystal violet staining-based assay; assay type: functional, cell-based; procedure, shortened: as §4
[27] = as §7; assay type: functional, cell-based; conditions: HCT-116, 336 h; procedure, shortened: as §4

- inhibition [4]: inactive
- IC50 [7]: 630 nM
- inhibition [10]: Dose-dependent effect
- IC50 [11]: 800 nM
- inhibition [20]: inactive
- IC50 ([23]; MDA-MB-231, 336 h): 140 nM
- inhibition [24]: Dose-dependent effect
- IC50 [25]: 50 nM
- IC50 [27]: 130 nM
SMILES: C=COC(=O)NCc1ccc(Nc2nc(Nc3ccccc3C(=O)NC)n3ccnc3n2)cc1
- Activity [1]: 69.5%
- IC50 [2]: 2890 nM
- Ratio [3]: 2.9
- Activity [5]: Active
- inhibition [6]: Dose-dependent effect
- Activity [8]: 0.804%
- Activity [9]: 13.3%
- viability at 3 µM [12]: 97.4%
- Activity [13]: 11.6%
- Activity [14]: 16.1%
- Activity [15]: 25.9%
- IC50 [16]: 290 nM
- IC50 [17]: 520 nM
- Activity [18]: 54.7%
- Activity [19]: Dose-dependent effect
- Activity [21]: 50%
- Activity [22]: Dose-dependent effect
- inhibition [23]: Dose-dependent effect
- inhibition [26]: Dose-dependent effect
